Screening results: PubChem, The Scripps Research Institute Molecular Screening Center
A selection: hits, their analogues and other compounds. The true share with any hit is near 4.6%.
TAAR1 ag – human TAAR1 agonists, primary screen, Fluo-8 calcium fluorescence, CHO RD-HGA16 cells; Trace amine-associated receptor 1 (Homo sapiens), Q96RJ0; vehicle wells 0%, saturating PEA agonist 100%; activation, % at 3 µM; 0.99% of 360,000 active; AID 624467, 2012;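 active = activation above the mean activation of all test compounds in the run plus 3 SD, cut at about 38% in these data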
Target sequence (Q96RJ0 whole entry, looked up): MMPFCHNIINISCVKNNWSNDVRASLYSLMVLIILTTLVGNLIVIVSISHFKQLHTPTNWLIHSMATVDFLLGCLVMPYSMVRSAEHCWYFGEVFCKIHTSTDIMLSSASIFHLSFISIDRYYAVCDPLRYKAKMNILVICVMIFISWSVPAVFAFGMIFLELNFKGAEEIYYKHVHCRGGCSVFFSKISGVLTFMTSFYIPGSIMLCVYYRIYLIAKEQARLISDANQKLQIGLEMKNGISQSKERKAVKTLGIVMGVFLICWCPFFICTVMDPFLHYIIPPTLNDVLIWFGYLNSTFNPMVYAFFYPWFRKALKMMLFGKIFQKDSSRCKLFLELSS
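Test system: RD-HGA16 (CHO) cells co-expressing Gα16 and hTAAR1 | Doses: Single dose, 3 µM | Schedule: 17-24 h seeding, 75 min 37 °C dye, 30 min RT | Evaluation: % activation from peak over basal fluorescence ratio, DMSO-to-PEA scaled | Technique: Kinetic Fluo-8 calcium fluorescence | Benchmarks: Low control DMSO, high control PEA (EC100)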
OX1R antag-1 – OX1R (HCRTR1) antagonists, primary screen, fluorescence, CHO/OX1R cells, Fluo-8 calcium, orexin A. 0.43% of 330,000 active. inhibition, % at 5 µM. Fluo-8 calcium fluorescence. Orexin/Hypocretin receptor type 1 (Homo sapiens), O43613;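 active = inhibition above its plate's threshold, mean inhibition of all tested compounds on the plate plus 3 SD, cut at about 37% in these data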
CHO parental Ca – ATP-evoked calcium signal inhibitors, parental CHO, primary screen, counter-screen for OX1R antagonist project, cell-based, fluorescence, Fluo-8 calcium dye; parental CHO-K1, ATP-induced calcium, Fluo-8 fluorescence; inhibition, % at 5.6 µM; 0.63% of 330,000 active;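 active = inhibition above that plate's mean sample inhibition plus 3 SD, cut at about 26% in these data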
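Test system: parental CHO cells; detection: calcium-sensitive Fluo-8 fluorescence; evaluation: percent inhibition of calcium signal; also added: ATP as calcium-mobilizing challenge; repeats: one well per compound; control set: ATP-challenged DMSO wells low, unchallenged DMSO wells high; compound: single nominal dose of 5.6 µM per compound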
TAAR1 antagonist – human TAAR1 antagonists, primary screen, Fluo-8 calcium fluorescence, CHO RD-HGA16 cells; Trace amine-associated receptor 1 (Homo sapiens), Q96RJ0; antagonist; inhibition, % at 3 µM; 1.5% of 360,000 active; AID 624466, 2012;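 active = inhibition above a per-plate cutoff, the mean inhibition of test compounds on that plate plus 3 SD, cut at about 49% in these data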
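test system = CHO RD-HGA16 cells bearing hTAAR1 | replication = singlicate | controls = DMSO-only wells and EC80 β-PEA-stimulated wells | reagent = EC80 β-phenethylamine stimulus | read-out basis = percent inhibition of PEA-evoked calcium signal, max/basal emission ratio | schedule = seeding 17-24 h prior, 75-min 37 °C, 30-min RT dye loading | signal = kinetic Fluo-8 calcium fluorescence measurement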
GPR7 antag – GPR7 receptor antagonists, primary screen, cell-based, fluorescence, single concentration. Neuropeptides B/W receptor type 1 (Homo sapiens), P48145. GPR7-expressing cells, fluorescence antagonist assay. inhibition, % at 4.4 µM. 1.1% of 290,000 active; in the data active = inhibition above about 16%, passing the limit was not always enough;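 also: cells stimulated with the agonist NPW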
Target sequence (P48145 whole entry, looked up): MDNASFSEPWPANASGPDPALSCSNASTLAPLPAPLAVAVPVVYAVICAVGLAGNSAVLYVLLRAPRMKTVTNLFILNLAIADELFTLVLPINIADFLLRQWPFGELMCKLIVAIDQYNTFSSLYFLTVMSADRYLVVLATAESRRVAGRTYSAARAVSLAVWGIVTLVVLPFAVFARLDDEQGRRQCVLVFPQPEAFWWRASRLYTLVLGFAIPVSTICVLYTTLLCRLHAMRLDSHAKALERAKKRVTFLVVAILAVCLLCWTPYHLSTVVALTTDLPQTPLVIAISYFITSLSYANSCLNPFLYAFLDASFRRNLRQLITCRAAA
OX1R antag-2 – antagonists of human orexin 1 receptor (OX1R) | Orexin/Hypocretin receptor type 1 (Homo sapiens), O43613 | OX1R-expressing cells, FRET antagonist read-out | inhibition, % at 6.6 µM | 1.8% of 330,000 active | AID 485270, 2010; in the data active = inhibition mostly above about 38%, no sharp cut-off; inactive = mostly below about 40%
TAAR1 nonsel count – nonselective antagonists in TAAR1 counter-screen cells, counter-screen for hTAAR1 antagonist project, cell-based, fluorescence, calcium; shares compounds with TAAR1 antagonist; counterscreen cell line, antagonist mode; inhibition, % at 3 µM; 77% of 2,400 active; AID 651780, 2012; in the data active = inhibition above about 22%;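 also: CHO-Ga16 host cells stimulated with ATP at an EC80 level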
TAAR1 antag conf – human TAAR1 antagonists, retest of hits, confirmation, cell-based, fluorescence | shares compounds with TAAR1 antagonist | inhibition, % at 3 µM | 40% of 2,400 active | TAAR1-expressing cells, fluorescence antagonist read-out; in the data active = inhibition above about 49%;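 also: CHO-Ga16 host cells challenged with agonist PEA near its EC80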
Ga16 ag counter – calcium activation in Ga16-expressing cells, counter-screen for TAAR1 antagonist project, cell-based, fluorescence; shares compounds with TAAR1 antagonist; agonist counterscreen; activation, % at 3 µM; 18% of 2,400 active; AID 651953, 2012; in the data active = activation above about 12%
TAAR1 ag counter – TAAR1 activation by candidate antagonists – cell-based, fluorescence, counter-screen for TAAR1 antagonist project. shares compounds with TAAR1 antagonist. hTAAR1 cell line, agonist mode. activation, % at 3 µM. 2% of 2,400 active. AID 651955, 2012; in the data active = activation above about 37%;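 also: CHO cells stably expressing TAAR1 with calcium dye readout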
Large screens that a line does not name were inactive (follow-up assays come after a bar, where shown).

Cn1c(NC(=O)c2cccc(Cn3cc(Cl)cn3)c2)nc2ccccc21	none
CNC(=O)c1cccc(NC(=O)c2ccccc2OCc2ccccc2)c1	TAAR1 antagonist 54.4 | TAAR1 nonsel count inactive | TAAR1 antag conf inactive | Ga16 ag counter inactive | TAAR1 ag counter inactive
O=C1NC(=S)N/C1=C\c1cccc([N+](=O)[O-])c1	none
Cc1ccc(S(=O)(=O)NC(CC(C)C)C(=O)Oc2ccc3c4c(c(=O)oc3c2)CCC4)cc1 (centres undefined)	TAAR1 antagonist 67 | TAAR1 nonsel count 26 | TAAR1 antag conf inactive | Ga16 ag counter inactive | TAAR1 ag counter inactive
O=C(NCCc1ccccc1)c1ccc2c(c1)S(=O)(=O)c1ccccc1C2=O	TAAR1 antagonist 52 (no result: GPR7 antag) | TAAR1 nonsel count inactive | TAAR1 antag conf inactive | Ga16 ag counter inactive | TAAR1 ag counter inactive
C=C1CSc2nc3ccccc3c(=O)n21	none
O=c1c2ccc([N+](=O)[O-])cc2ncn1CCOc1ccccc1	TAAR1 antagonist 77, OX1R antag-2 68 | TAAR1 nonsel count 26 | TAAR1 antag conf 62 | Ga16 ag counter inactive | TAAR1 ag counter inactive
COc1ccc(S(=O)(=O)/N=C2/C=CC(=O)C(C)=C2C)cc1	none (no result: TAAR1 ag, TAAR1 antagonist)
COc1ccc(-n2nc(C(=O)NCC(=O)Nc3cc(OC)c(OC)c(OC)c3)c3ccccc3c2=O)cc1Cl	TAAR1 antagonist 63.7 | TAAR1 nonsel count 28.4 | TAAR1 antag conf inactive | Ga16 ag counter inactive | TAAR1 ag counter inactive
COc1cc2c(cc1NC(=O)COC(=O)Cn1cnc3ccccc31)oc1ccccc12	TAAR1 antagonist 49 (no result: OX1R antag-1, CHO parental Ca, OX1R antag-2) | TAAR1 nonsel count inactive | TAAR1 antag conf inactive | Ga16 ag counter inactive | TAAR1 ag counter inactive
COc1ccnc(Oc2ccc(F)cc2)c1C(=O)N/C=N/OCc1ccccc1	none
C=CCNc1nc(N)c(C(=C(C#N)C#N)c2ccc(Br)cc2)s1	TAAR1 antagonist 68 | TAAR1 nonsel count 27 | TAAR1 antag conf 62 | Ga16 ag counter inactive | TAAR1 ag counter inactive
CCN=C1SC(C(=O)Nc2cccc(OCC)c2)CC(=O)N1CC (centres undefined)	TAAR1 antagonist 74.5 | TAAR1 nonsel count 36.4 | TAAR1 antag conf 59.8 | Ga16 ag counter inactive | TAAR1 ag counter inactive
CN(C)S(=O)(=O)c1cccc(-c2nn(-c3ccccc3)cc2/C=C2\SC(=S)NC2=O)c1	TAAR1 antagonist 68 | TAAR1 nonsel count 59 | TAAR1 antag conf 56 | Ga16 ag counter inactive | TAAR1 ag counter inactive
C/C(=N\NC(=O)c1nc2ccccn2c1C)c1cc2ccccc2o1	none
Cc1ccc(CNC(=O)c2ccc(COc3ccccc3)cc2)cc1	TAAR1 antagonist 53.4 | TAAR1 nonsel count inactive | TAAR1 antag conf inactive | Ga16 ag counter inactive | TAAR1 ag counter inactive
Cc1cccc(N2CCN(C3=NC(=O)/C(=C\c4cn[nH]c4-c4ccccc4)S3)CC2)c1	TAAR1 antagonist 61 | TAAR1 nonsel count 41 | TAAR1 antag conf 59 | Ga16 ag counter inactive | TAAR1 ag counter inactive
CC(C)(C)c1ccc(CC(=O)N2CCC2(C)C(=O)Nc2cccc3c2CCCC3)cc1 (centres undefined)	none (no result: OX1R antag-1, CHO parental Ca, GPR7 antag, OX1R antag-2)
COC(=O)C1=C(C)N(Cc2ccc(F)cc2)C(=S)NC1c1cccc(Br)c1 (centres undefined)	TAAR1 antagonist 54.2 (no result: OX1R antag-1, CHO parental Ca, GPR7 antag, OX1R antag-2) | TAAR1 nonsel count inactive | TAAR1 antag conf inactive | Ga16 ag counter inactive | TAAR1 ag counter inactive
O=S(=O)(NCC1(N2CCOCC2)CCCCC1)c1ccc(F)cc1	none (no result: GPR7 antag)
CCC(C)(C)NC(=O)C(c1ccccc1Cl)N(C(=O)CCC(=O)Nc1cc(C)on1)C1CC1 (centres undefined)	none
CCCCC[C@@H](C)N1C[C@H](COCc2ccccc2)Oc2cc(N3CC[C@H](N(C)C)C3)ccc2S1(=O)=O	none (no result: OX1R antag-1, CHO parental Ca, GPR7 antag, OX1R antag-2)
O=C(Nc1cccnc1)c1cc(F)c(F)cc1Cl	none
Cc1ccc(CN2CC(C(=O)NC3CCCC(C)C3C)CC2=O)cc1 (centres undefined)	none (no result: GPR7 antag)
Cc1ccc(OCCn2cnc3cc([N+](=O)[O-])ccc3c2=O)cc1	TAAR1 antagonist 78 | TAAR1 nonsel count 31 | TAAR1 antag conf 51 | Ga16 ag counter inactive | TAAR1 ag counter inactive
CC1(c2ccccc2)O[C@@H]2C[C@H]3[C@@H]4CCC5=CC(=O)C=C[C@]5(C)[C@@]4(F)[C@@H](O)C[C@]3(C)[C@]2(C(=O)CO)O1 (some centres undefined)	none
CCOc1ccccc1NC(=O)c1cc(-c2ccncc2)nc2c(Cl)cccc12	TAAR1 antagonist 71 (no result: OX1R antag-1, CHO parental Ca, OX1R antag-2) | TAAR1 nonsel count inactive | TAAR1 antag conf inactive | Ga16 ag counter inactive | TAAR1 ag counter inactive
CC1CCN(C(=O)C2CCN(S(=O)(=O)c3cccc4cccnc34)CC2)CC1	none
O=C(CSc1nnc2ccc(-c3cccnc3)nn12)Nc1ccc(F)cc1	none (no result: GPR7 antag)
O=C(Nc1ccc(C(=O)O)cc1)/C(=C\C=C\c1ccccc1)NC(=O)c1ccccc1Cl	TAAR1 antagonist 58 | TAAR1 nonsel count 23 | TAAR1 antag conf inactive | Ga16 ag counter inactive | TAAR1 ag counter inactive
Cc1ccc2cc3cc(C(=O)NCCCN4CC(C)CC(C)C4)oc3nc2c1 (centres undefined)	none
O=C(c1ccc(-c2ccc([N+](=O)[O-])cc2)o1)N1CCCCC1	none
CC(C)(C)C1CCC(=NNc2ccc(S(N)(=O)=O)cc2[N+](=O)[O-])CC1 (centres undefined)	none
Cc1ccc(C)c(N2CCN(C(=O)CCS(=O)(=O)c3ccc4c(c3)NC(=O)CO4)CC2)c1	OX1R antag-1 65.7, CHO parental Ca 56.7, TAAR1 antagonist 85.3 | TAAR1 nonsel count 43.0 | TAAR1 antag conf 56.8 | Ga16 ag counter 14.7 | TAAR1 ag counter inactive
CC(Sc1ncccn1)C(=O)NNC(=O)c1cccc(Cl)c1 (centres undefined)	none (no result: GPR7 antag)
